Active and inactive are the calls of the source. No cut-off for these calls is given here. Non-standard residues stand in square brackets, D forms with d. Residues, ends and D or L forms follow the SMILES beside them.
Assays:
Enterococcus faecalis [1] = assay: Antibacterial activity against Enterococcus faecalis SR1004 by broth microdilution method; assay type: functional
Method in brief: (§1)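 MIC was determined by broth microdilution following NCCLS recommendations.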

Mus musculus [2] = assay: Induction of ROS generation in intraperitoneally dosed ICR mouse abdominal cavity neutrophils after 7 hrs by lucigenin-dependent chemiluminescence method; assay type: functional, organism-based
Method in brief: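 Peptide was injected intraperitoneally. After 7 h, peritoneal cells were collected by lavage with 5 ml cold saline, washed, and suspended at 2 × 10⁵ cells/ml in HEPES-buffered Hank's solution, pH 7.4. After 5 min at 37°C, lucigenin was added to 0.1 mM final. Chemiluminescence was read at 37°C in relative light units. The experiment was repeated and representative data shown.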

Mus musculus [3] = species: Mus musculus; assay: Induction of Mig/CXCL9 mRNA expression in TGC-elicited ICR mouse peritoneal macrophage at 25 ug/ml after 5 hrs by RT-PCR; assay type: functional
Method in brief: (§2)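 Mouse peritoneal macrophages were elicited with 3 ml of 3% thioglycolate medium given intraperitoneally and collected 4 days later by lavage with cold PBS. Cells were seeded at 1 × 10⁶/ml in RPMI-1640 with 10% heat-inactivated FCS and allowed to adhere for 2 h at 37°C; nonadherent cells were then rinsed off. Cells were exposed to peptide at 25 μg/ml for 2.5, 5 or 7.5 h, with LPS at 100 ng/ml for 24 h as positive control. RT-PCR used 400 ng total RNA and 25–35 cycles, with ethidium bromide agarose gels and G3PDH primers; n = 3.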

Staphylococcus aureus [4] = assay: Antibacterial activity against Staphylococcus aureus Smith infected in ICR mouse assessed as survival rate at 100 ug, ip pretreated for 7 hrs before infection using 2 X 10^6 CFU inoculum measured on day 5 after bacterial infection; assay type: functional
Method in brief: (§3)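 Five-week-old female ICR mice got peptide intraperitoneally in 500 μl Dulbecco's PBS with 2% DMSO; vehicle controls got PBS/2% DMSO. The minimum lethal bacterial dose was given intraperitoneally at set intervals: S. aureus Smith 2 × 10⁶, E. faecalis SR1004 1.7 × 10⁸, E. coli EC14 2.3 × 10⁴ CFU/mouse. Survival was scored on day 5 (4 or 8 mice/group; Fisher's exact test).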

Mus musculus [5] = assay: Induction of neutrophil recruitment in intraperitoneally dosed ICR mouse abdominal cavity assessed as accumulation of neutrophils after 7 hrs using hematoxylin and eosin staining by microscopy; assay type: functional, organism-based
Method in brief: (§4)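 Peptide was injected intraperitoneally. After 7 h, the peritoneal cavity was lavaged with 5 ml cold sterile saline. Cells were washed, resuspended at 1 × 10⁶/ml in heat-inactivated FCS, cytocentrifuged, and stained with Diff-Quick. Total cells and neutrophils were counted by microscopy, and neutrophil percentage was averaged over five fields ± SD. Comparison used an unpaired t test after arcsine transformation.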

Escherichia coli [6] = assay: Antibacterial activity against Escherichia coli EC14 by broth microdilution method; assay type: functional; method in brief: as §1
Enterococcus faecalis [7] = assay: Antibacterial activity against Enterococcus faecalis SR1004 infected in ICR mouse assessed as survival rate at 100 ug, ip pretreated for 7 hrs before infection using 1.7 X 10^8 inoculum measured on day 5 after bacterial infection; assay type: functional; method in brief: as §3
Staphylococcus aureus [8] = assay: Antibacterial activity against Staphylococcus aureus Cowan I infected in intraperitoneally dosed ICR mouse assessed as bacterial kill in abdomen pretreated for 7 hrs before infection using 4 X 10^5 CFU inoculum; assay type: functional
Method in brief: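 Peptide solution (500 μl) was injected ip. After 7 h, S. aureus Cowan I (4 × 10⁵ CFU/mouse) was introduced into the abdominal cavity for 15 min. The peritoneum was lavaged with 5 ml cold sterile saline, serially diluted in PBS and plated on LB agar for 18 h. Colonies were counted against saline-control mice (unpaired Student's t test).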

Escherichia coli [9] = assay: Antibacterial activity against Escherichia coli EC14 infected in ICR mouse assessed as survival rate at 100 ug, ip pretreated for 7 hrs before infection using 2.3 X 10^4 CFU inoculum measured on day 5 after bacterial infection; assay type: functional; method in brief: as §3
[10] = system: Peritoneal macrophage cell; assay: Induction of Mig/CXCL9 mRNA expression in TGC-elicited ICR mouse peritoneal macrophage at 25 ug/ml after 7.5 hrs by RT-PCR; assay type: functional, cell-based; method in brief: as §2
[11] = system: Peritoneal macrophage cell; assay: Induction of Mig/CXCL9 mRNA expression in TGC-elicited ICR mouse peritoneal macrophage at 25 ug/ml after 2.5 to 5 hrs by RT-PCR; assay type: functional, cell-based; method in brief: as §2
Mus musculus [12] = assay: Induction of neutrophil recruitment in intraperitoneally dosed ICR mouse abdominal cavity assessed as neutrophil level after 7 hrs using hematoxylin and eosin staining by microscopy; assay type: functional; method in brief: as §4
Staphylococcus aureus [13] = assay: Antibacterial activity against Staphylococcus aureus Smith by broth microdilution method; assay type: functional; method in brief: as §1
Escherichia coli [14] = assay: Antibacterial activity against Escherichia coli EC14 infected in ICR mouse assessed as survival rate at 100 ug, ip pretreated for 7 hrs before infection using 2.5 X 10^4 CFU inoculum measured on day 5; assay type: functional
Staphylococcus aureus [15] = assay: Antibacterial activity against Staphylococcus aureus Smith infected in ICR mouse assessed as survival rate at 50 ug, ip treated 0.5 hrs after infection using 2 X 10^6 CFU inoculum measured on day 5 after bacterial infection; assay type: functional; method in brief: as §3
Staphylococcus aureus [16] = assay: Antibacterial activity against Staphylococcus aureus Smith infected in ICR mouse assessed as survival rate at 100 ug, ip pretreated for 7 hrs before infection using 3 X 10^7 CFU inoculum measured on day 5; assay type: functional
Staphylococcus aureus [17] = assay: Antibacterial activity against Staphylococcus aureus Smith infected in ICR mouse assessed as survival rate at 50 ug, ip treated at the time of infection using 2 X 10^6 CFU inoculum measured on day 5 after bacterial infection; assay type: functional; method in brief: as §3
Staphylococcus aureus [18] = assay: Antibacterial activity against Staphylococcus aureus Smith infected in ICR mouse assessed as survival rate at 12.5 ug, ip pretreated for 7 hrs before infection using 2 X 10^6 CFU inoculum measured on day 5 after bacterial infection; assay type: functional; method in brief: as §3
Staphylococcus aureus [19] = assay: Antibacterial activity against Staphylococcus aureus Smith infected in ICR mouse assessed as survival rate at 50 ug, ip pretreated for 24 hrs before infection using 2 X 10^6 CFU inoculum measured on day 5 after bacterial infection; assay type: functional; method in brief: as §3
Staphylococcus aureus [20] = assay: Antibacterial activity against Staphylococcus aureus Smith infected in ICR mouse assessed as survival rate at 25 ug, ip pretreated for 7 hrs before infection using 2 X 10^6 CFU inoculum measured on day 5 after bacterial infection; assay type: functional; method in brief: as §3
Staphylococcus aureus [21] = assay: Antibacterial activity against Staphylococcus aureus Smith infected in ICR mouse assessed as survival rate at 50 ug, ip pretreated for 3 hrs before infection using 2 X 10^6 CFU inoculum measured on day 5 after bacterial infection; assay type: functional; method in brief: as §3
Staphylococcus aureus [22] = assay: Antibacterial activity against Staphylococcus aureus Smith infected in ICR mouse assessed as survival rate at 3.13 ug, ip pretreated for 7 hrs before infection using 2 X 10^6 CFU inoculum measured on day 5 after bacterial infection; assay type: functional; method in brief: as §3
Staphylococcus aureus [23] = assay: Antibacterial activity against Staphylococcus aureus Smith infected in ICR mouse assessed as survival rate at 50 ug, ip pretreated for 1 hr before infection using 2 X 10^6 CFU inoculum measured on day 5 after bacterial infection; assay type: functional; method in brief: as §3
Staphylococcus aureus [24] = assay: Antibacterial activity against Staphylococcus aureus Smith infected in ICR mouse assessed as survival rate at 100 ug, ip pretreated for 7 hrs before infection using 3 X 10^6 CFU inoculum measured on day 5; assay type: functional
Staphylococcus aureus [25] = assay: Antibacterial activity against Staphylococcus aureus Smith infected in ICR mouse assessed as survival rate at 50 ug, ip pretreated for 7 hrs before infection using 2 X 10^6 CFU inoculum measured on day 5 after bacterial infection; assay type: functional; method in brief: as §3
Escherichia coli [26] = assay: Antibacterial activity against Escherichia coli EC14 infected in ICR mouse assessed as survival rate at 100 ug, ip pretreated for 7 hrs before infection using 2.5 X 10^3 CFU inoculum measured on day 5; assay type: functional

H-KLKLLLLLKLK-NH2 was tested, and the MIC (Enterococcus faecalis [1]) was > 625 µg/mL, the Activity (Mus musculus [2]) was “Active” and the Activity (Mus musculus [3]) was “Active”. For the same compound, the Survival (Staphylococcus aureus [4]) was 75%, the Activity (Mus musculus [5]) was “Active” and the MIC (Escherichia coli [6]) was > 625 µg/mL. It also gave a Survival (Enterococcus faecalis [7]) of 75%, an Activity (Staphylococcus aureus [8]) of 75% and a Survival (Escherichia coli [9]) of 25%. The Activity [10] was “inactive”, the Activity [11] was “Active” and the Activity (Mus musculus [12]) was 40%. The MIC (Staphylococcus aureus [13]) was > 625 µg/mL.
In the case of H-KLKLLLKLK-NH2, the Activity (Mus musculus [2]) is reported as “inactive” and the Survival (Staphylococcus aureus [4]) is reported as 0%.
In the case of `CC(C)C[C@@H](NC(=O)[C@H](N)CCCCN)C(=O)N[C@H](CCCCN)C(=O)N[C@H](CC(C)C)C(=O)N[C@H](CC(C)C)C(=O)N[C@H](CC(C)C)C(=O)N[C@H](CC(C)C)C(=O)N[C@H](CC(C)C)C(=O)N[C@H](CCCCN)C(=O)N[C@H](CC(C)C)C(=O)N[C@H](CCCCN)C(N)=O` (H-[dK][dL][dK][dL][dL][dL][dL][dL][dK][dL][dK]-NH2), the MIC (Enterococcus faecalis [1]) is reported as > 625 µg/mL, the Activity (Escherichia coli [14]) is reported as 100% and the Survival (Staphylococcus aureus [15]) is reported as 0%. The Activity (Staphylococcus aureus [16]) was 25%, the Survival (Staphylococcus aureus [4]) was 100% and the Survival (Staphylococcus aureus [17]) was 0%. The Survival (Staphylococcus aureus [18]) was 0%, the MIC (Escherichia coli [6]) was > 625 µg/mL and the Survival (Staphylococcus aureus [19]) was 0%. It also gave a Survival (Enterococcus faecalis [7]) of 100%, a Survival (Escherichia coli [9]) of 75% and a Survival (Staphylococcus aureus [20]) of 75%. The Survival (Staphylococcus aureus [21]) was 62.5%, the Survival (Staphylococcus aureus [22]) was 0% and the Survival (Staphylococcus aureus [23]) was 25%. The Activity (Staphylococcus aureus [24]) was 50%, the Survival (Staphylococcus aureus [25]) was 87.5% and the Activity (Escherichia coli [26]) was 100%. The MIC (Staphylococcus aureus [13]) was > 625 µg/mL.

— ChEMBL document CHEMBL1687732, “Prevention of death in bacterium-infected mice by a synthetic antimicrobial peptide, L5, through activation of host immunity” (2009)
